Converted amounts (≈) assume the structure as drawn.
Columns and labels:
P388 [1] = experiment: Number of mice with P-388 lymphocytic leukemia cured(1.2 mg/kg),ip; 0/7; format: functional, Mus musculus
In short: (§1)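 Male CDF1 mice (18-23 g) were inoculated ip with 10⁶ P-388 cells on day 0. Drug was given ip in 10% dimethyl sulfoxide-saline on days 1, 5 and 9. Test solutions were kept at 0-4 °C, protected from light, and checked periodically for stability and homogeneity by TLC and HPLC. Read-out was survival, median survival time, increase in life span and tumor-free cures per 7 animals.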

P388 [2] = experiment: Antitumor activity against P-388 lymphocytic leukemia in CDF1 hybrid male mice measured as percent increase in lifespan( 1.2 mg/kg),ip; format: functional; conditions: Mus musculus; in short: as §1
P388 [3] = experiment: Maximum tolerated dose was determined compared to 7-(2,3-Epoxypropoxy)-actinomycin D against P-388 leukemia in mice(3 days); format: functional, Mus musculus
In short: (§2)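 Tumor-free male CDF1 mice (18-23 g) received a broad dose range ip in 10% dimethyl sulfoxide-saline, either on days 1, 5, 9 (three injections) or on 4 successive days (qd 1-4). Deaths were recorded over 21 days. MTD was the dose lethal to 10% (LD10), taken from a plot of log dose vs percent mortality. Average of two experiments.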

P388 [4] = experiment: Antitumor activity against P-388 lymphocytic leukemia in CDF1 hybrid male mice measured as percent increase in lifespan( 1.8 mg/kg),ip; format: functional; conditions: Mus musculus; in short: as §1
P388 [5] = experiment: Number of mice with P-388 lymphocytic leukemia cured.( 0.3 mg/kg),ip; 0/7; format: functional, Mus musculus
P388 [6] = experiment: Number of mice with P-388 lymphocytic leukemia cured(0.15 mg/kg),ip.; 0/7; format: functional, Mus musculus; in short: as §1
Homo sapiens = organism: Homo sapiens; experiment: In vitro growth inhibitory activity against human lymphoblastic leukemia cells; format: functional; conditions: read-out: ID50 (the source's name)
In short: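 Human CCRF-CEM lymphoblastic leukemia cells were used in log-phase growth. Compounds were dissolved in Me2SO, and the final growth medium contained 1% Me2SO. Test solution homogeneity was checked by TLC and HPLC at each test.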

P388 [7] = experiment: Antitumor activity against P-388 lymphocytic leukemia in CDF1 hybrid male mice measured as percent increase in lifespan( 3 mg/kg),ip; format: functional; conditions: Mus musculus; in short: as §1
P388 [8] = experiment: Antitumor activity against P-388 lymphocytic leukemia in CDF1 hybrid male mice measured as median survival time ( 1.2 mg/kg),ip; format: functional, Mus musculus; in short: as §1
P388 [9] = experiment: Minimum effective dose was determined compared to 7-(2,3-Epoxypropoxy)-actinomycin D against P-388 leukemia in mice(3 days); format: functional, Mus musculus; set-up: unit: mg/kg
In short: (§3)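 MED was the dose (mg/kg) giving a 40% increase in life span over control in mice bearing ip P-388 leukemia. Drug was given ip in 10% dimethyl sulfoxide-saline on a q4d 1, 5, 9 (three injections) or qd 1-4 (four injections) schedule.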

P388 [10] = experiment: Antitumor activity against P-388 lymphocytic leukemia in CDF1 hybrid male mice measured as percent increase in lifespan(0.3 mg/kg),ip; format: functional, Mus musculus; in short: as §1
P388 [11] = experiment: Antitumor activity against P-388 lymphocytic leukemia in CDF1 hybrid male mice measured as median survival time (0.3 mg/kg),ip; format: functional, Mus musculus; in short: as §1
P388 [12] = experiment: Antitumor activity against P-388 lymphocytic leukemia in CDF1 hybrid male mice measured as percent increase in lifespan( 0.6 mg/kg),ip; format: functional; conditions: Mus musculus; in short: as §1
P388 [13] = experiment: Antitumor activity against P-388 lymphocytic leukemia in CDF1 hybrid male mice measured as median survival time (0.15 mg/kg),ip; format: functional, Mus musculus; in short: as §1
P388 [14] = experiment: Number of mice with P-388 lymphocytic leukemia cured.(1.8 mg/kg),ip; 0/7; format: functional, Mus musculus
P388 [15] = experiment: Antitumor activity against P-388 lymphocytic leukemia in CDF1 hybrid male mice measured as percent increase in lifespan( 0.15 mg/kg),ip; format: functional; conditions: Mus musculus; in short: as §1
P388 [16] = experiment: Number of mice with P-388 lymphocytic leukemia cured.( 0.6 mg/kg),ip; 0/7; format: functional, Mus musculus
P388 [17] = experiment: Maximum tolerated dose was determined compared to 7-(2,3-Epoxypropoxy)-actinomycin D against P-388 leukemia in mice(4 days); format: functional, Mus musculus; in short: as §2
P388 [18] = experiment: Number of mice with P-388 lymphocytic leukemia cured( 3 mg/kg),ip; 0/7; format: functional, Mus musculus; in short: as §1
P388 [19] = experiment: Minimum effective dose was determined compared to 7-(2,3-Epoxypropoxy)-actinomycin D against P-388 leukemia in mice(4 days); format: functional, Mus musculus; in short: as §3
P388 [20] = experiment: Antitumor activity against P-388 lymphocytic leukemia in CDF1 hybrid male mice measured as median survival time ( 0.6 mg/kg),ip; format: functional, Mus musculus; in short: as §1
P388 [21] = experiment: Antitumor activity against P-388 lymphocytic leukemia in CDF1 hybrid male mice measured as median survival time (1.8 mg/kg),ip; format: functional, Mus musculus; in short: as §1
P388 [22] = experiment: Antitumor activity against P-388 lymphocytic leukemia in CDF1 hybrid male mice measured as median survival time (3 mg/kg),ip; format: functional, Mus musculus; in short: as §1
[23] = Therapeutic Index measured as the MTD/MED ratio compared to that of compound 3; conditions: read-out: Therapeutic index
In short: (§4)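 Therapeutic index is MTD/MED, with ip dosing in 10% dimethyl sulfoxide-saline on a qd 1-4 or q4d 1, 5, 9 schedule. MED is the dose giving a 40% increase in life span over control in P-388-bearing mice. MTD is the LD10 in tumor-free male CDF1 mice (18-23 g) over 21 days, read from a log dose vs. percent mortality plot and averaged over 2-3 experiments.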

[24] = Therapeutic Index measured as the MTD/MED ratio compared to that of compound 4; conditions: read-out: Therapeutic index; in short: as §4

**Q.** For Cc1c2oc3c(C)c(O)c(N)c(C(=O)N[C@@H]4C(=O)N[C@H](C(C)C)C(=O)N5CCC[C@H]5C(=O)N(C)CC(=O)N(C)[C@@H](C(C)C)C(=O)O[C@@H]4C)c3nc-2c(C(=O)N[C@@H]2C(=O)N[C@H](C(C)C)C(=O)N3CCC[C@H]3C(=O)N(C)CC(=O)N(C)[C@@H](C(C)C)C(=O)O[C@@H]2C)cc1=O, which Cure (P388 [1]) is on record?
**A.** Its Cure is 0.

**Q.** And the ILS at 1.2 mg/kg (P388 [2])?
**A.** The ILS at 1.2 mg/kg was 127%.

**Q.** What about the MTD (P388 [3]) of the same molecule?
**A.** The MTD was 4.2.

**Q.** And the ILS at 1.8 mg/kg (P388 [4])?
**A.** Its ILS at 1.8 mg/kg is 136%.

**Q.** What about the Cure (P388 [5]) of the same molecule?
**A.** The Cure was 0.

**Q.** And the Cure (P388 [6])?
**A.** Its Cure is 0.

**Q.** What about the IC50 (Homo sapiens) of the same molecule?
**A.** The IC50 was 0.95 µg/mL (≈ 0.747 µM).

**Q.** What about the ILS at 3 mg/kg (P388 [7]) of the same molecule?
**A.** The ILS at 3 mg/kg was 37%.

**Q.** And the MST (P388 [8])?
**A.** Its MST is 25 days.

**Q.** And the MED (P388 [9])?
**A.** The MED was 0.275.

**Q.** What about the ILS (P388 [10]) of the same molecule?
**A.** Its ILS is 55%.

**Q.** And the MST (P388 [11])?
**A.** Its MST is 17 days.

**Q.** What about the ILS at 0.6 mg/kg (P388 [12]) of the same molecule?
**A.** Its ILS at 0.6 mg/kg is 89%.

**Q.** What about the MST (P388 [13]) of the same molecule?
**A.** The MST was 12 days.

**Q.** And the Cure (P388 [14])?
**A.** The Cure was 0.

**Q.** And the ILS at 0.15 mg/kg (P388 [15])?
**A.** Its ILS at 0.15 mg/kg is 10%.

**Q.** What about the Cure (P388 [16]) of the same molecule?
**A.** Its Cure is 0.

**Q.** And the MTD (P388 [17])?
**A.** The MTD was 2.

**Q.** What about the Cure (P388 [18]) of the same molecule?
**A.** The Cure was 0.

**Q.** What about the MED (P388 [19]) of the same molecule?
**A.** Its MED is 0.2.

**Q.** What about the MST (P388 [20]) of the same molecule?
**A.** Its MST is 21 days.

**Q.** What about the MST (P388 [21]) of the same molecule?
**A.** Its MST is 26 days.

**Q.** What about the MST (P388 [22]) of the same molecule?
**A.** Its MST is 15 days.

**Q.** What does the source list for Cc1c2oc3c(C)c(OCC4CO4)cc(C(=O)N[C@@H]4C(=O)N[C@H](C(C)C)C(=O)N5CCC[C@H]5C(=O)N(C)CC(=O)N(C)[C@@H](C(C)C)C(=O)O[C@@H]4C)c3nc-2c(C(=O)N[C@@H]2C(=O)N[C@H](C(C)C)C(=O)N3CCC[C@H]3C(=O)N(C)CC(=O)N(C)[C@@H](C(C)C)C(=O)O[C@@H]2C)c(N)c1=O (stereo not given in full)?
**A.** selectivity ratio [23]: 72; selectivity ratio [24]: 43

Source: ChEMBL document CHEMBL1121953, “Carbon-7 substituted actinomycin D analogues as improved antitumor agents: synthesis and DNA-binding and biological properties” (J Med Chem, 1982)
